According to ChEMBL document CHEMBL2321824, “5-((1-Aroyl-1H-indol-3-yl)methylene)-2-thioxodihydropyrimidine-4,6(1H,5H)-diones as potential anticancer agents with anti-inflammatory properties” (2013):

Key:
Format in all cases: functional
KM12 = assay: Cytotoxicity against human KM12 cells; conditions: for CC50: read-out: LC50 (the source's name)
How it was run: (§1)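 Tested in the NCI 60 human tumor cell line panel (leukemia, NSCLC, colon, CNS, melanoma, ovarian, renal, prostate and breast lines) at five doses. A single-dose pre-screen at 10 μM selected which compounds went on. Effect was plotted against log10 drug concentration for each line. GI50 is the molar concentration giving 50% growth inhibition; LC50 is the concentration killing 50% of cells.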

NCI/ADR-RES = assay: Cytotoxicity against human NCI/ADR-RES cells; conditions: for CC50: read-out: LC50 (the source's name); how it was run: as §1
SF-268 = assay: Cytotoxicity against human SF268 cells; how it was run: as §1
U-251 = assay: Cytotoxicity against human U251 cells; conditions: for CC50: read-out: LC50 (the source's name); how it was run: as §1
DU-145 = assay: Cytotoxicity against human DU145 cells; conditions: for CC50: read-out: LC50 (the source's name); how it was run: as §1
HCT-116 = assay: Cytotoxicity against human HCT116 cells; conditions: for CC50: read-out: LC50 (the source's name); how it was run: as §1
OVCAR-3 = assay: Cytotoxicity against human OVCAR3 cells; conditions: for CC50: read-out: LC50 (the source's name); how it was run: as §1
MDA-MB-435 = assay: Cytotoxicity against human MDA-MB-435 cells; conditions: for CC50: read-out: LC50 (the source's name)
How it was run: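 Tested in the NCI 60 human tumor cell line panel (leukemia, NSCLC, colon, CNS, melanoma, ovarian, renal, prostate and breast lines) at five doses. A single-dose pre-screen at 10 μM selected which compounds went on. Effect was plotted against log10 drug concentration for each line.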

HL-60(TB) = assay: Cytotoxicity against human HL-60(TB) cells; how it was run: as §1
K562 = assay: Cytotoxicity against human K562 cells; how it was run: as §1
SF-539 = assay: Cytotoxicity against human SF539 cells; conditions: for CC50: read-out: LC50 (the source's name); how it was run: as §1
UACC-62 = assay: Cytotoxicity against human UACC62 cells; conditions: for CC50: read-out: LC50 (the source's name); how it was run: as §1
LOX IMVI = assay: Cytotoxicity against human LOXIMVI cells; conditions: for CC50: read-out: LC50 (the source's name); how it was run: as §1
HCT-15 = assay: Cytotoxicity against human HCT15 cells; conditions: for CC50: read-out: LC50 (the source's name); how it was run: as §1
SR = assay: Cytotoxicity against human SR cells; how it was run: as §1
HOP-62 = assay: Cytotoxicity against human HOP62 cells; conditions: for CC50: read-out: LC50 (the source's name); how it was run: as §1
CCRF-CEM = assay: Cytotoxicity against human CCRF-CEM cells; conditions: for CC50: read-out: LC50 (the source's name); how it was run: as §1
M14 = assay: Cytotoxicity against human M14 cells; how it was run: as §1
SK-MEL-5 = assay: Cytotoxicity against human SK-MEL-5 cells; how it was run: as §1
HOP-92 = assay: Cytotoxicity against human HOP92 cells; conditions: for CC50: read-out: LC50 (the source's name); how it was run: as §1
MOLT-4 = assay: Cytotoxicity against human MOLT4 cells; conditions: for CC50: read-out: LC50 (the source's name); how it was run: as §1
UO-31 = assay: Cytotoxicity against human UO31 cells; conditions: for CC50: read-out: LC50 (the source's name); how it was run: as §1

Compound `COc1ccc2c(c1)c(C=C1C(=O)NC(=S)NC1=O)cn2C(=O)c1ccccc1Br` has a GI50 (KM12) of 3870 nM, a CC50 (KM12) of 51.9 µM and a GI50 (NCI/ADR-RES) of 3.23 µM. The CC50 (NCI/ADR-RES) was > 100 µM, the GI50 (SF-268) was 3.86 µM and the LC50 (SF-268) was 52.2 µM. For the same compound, the GI50 (U-251) was 3090 nM, the CC50 (U-251) was 42.1 µM and the GI50 (DU-145) was 3010 nM. The CC50 (DU-145) was 53.6 µM, the GI50 (HCT-116) was 3.76 µM and the CC50 (HCT-116) was > 100 µM. It also gave a GI50 (OVCAR-3) of 2770 nM, a CC50 (OVCAR-3) of 33.1 µM and a GI50 (MDA-MB-435) of 1770 nM. The CC50 (MDA-MB-435) was 8.43 µM, the GI50 (HL-60(TB)) was 3.24 µM and the LC50 (HL-60(TB)) was > 100 µM. The GI50 (K562) was 3.8 µM, the LC50 (K562) was > 100 µM and the GI50 (SF-539) was 3 µM. It also gave a CC50 (SF-539) of 57.8 µM, a GI50 (UACC-62) of 3380 nM and a CC50 (UACC-62) of 39.6 µM. It also gave a GI50 (LOX IMVI) of 2.92 µM, a CC50 (LOX IMVI) of 47.9 µM and a GI50 (HCT-15) of 3.83 µM. The CC50 (HCT-15) was 89.9 µM, the GI50 (SR) was 2550 nM and the LC50 (SR) was > 100 µM. It also gave a GI50 (HOP-62) of 3.59 µM, a CC50 (HOP-62) of 64.3 µM and a GI50 (CCRF-CEM) of 4 µM. The CC50 (CCRF-CEM) was > 100 µM, the GI50 (M14) was 3520 nM and the LC50 (M14) was > 100 µM. For the same compound, the GI50 (SK-MEL-5) was 3470 nM and the LC50 (SK-MEL-5) was > 50 µM.
For `O=C1NC(=S)NC(=O)C1=Cc1cn(C(=O)c2cccc3ccccc23)c2ccccc12`, the GI50 (NCI/ADR-RES) was 2.59 µM, the CC50 (NCI/ADR-RES) was > 100 µM and the GI50 (SF-268) was 3.68 µM. For the same compound, the LC50 (SF-268) was 50.7 µM, the GI50 (HOP-92) was 1300 nM and the CC50 (HOP-92) was 44.8 µM. For the same compound, the GI50 (HCT-116) was 2.9 µM, the CC50 (HCT-116) was > 100 µM and the GI50 (OVCAR-3) was 2460 nM. The CC50 (OVCAR-3) was > 100 µM, the GI50 (MDA-MB-435) was 1910 nM and the CC50 (MDA-MB-435) was 46.2 µM. For the same compound, the GI50 (HL-60(TB)) was 3.36 µM, the LC50 (HL-60(TB)) was > 100 µM and the GI50 (MOLT-4) was 3.49 µM. The CC50 (MOLT-4) was 79 µM, the GI50 (K562) was 3.71 µM and the LC50 (K562) was > 100 µM. For the same compound, the GI50 (SF-539) was 3.58 µM, the CC50 (SF-539) was 55.6 µM and the GI50 (LOX IMVI) was 3.59 µM. For the same compound, the CC50 (LOX IMVI) was > 100 µM, the GI50 (UO-31) was 3.93 µM and the CC50 (UO-31) was > 100 µM. It also gave a GI50 (HCT-15) of 3.6 µM, a CC50 (HCT-15) of 58.6 µM and a GI50 (SR) of 2740 nM. For the same compound, the LC50 (SR) was 44.8 µM, the GI50 (CCRF-CEM) was 3.35 µM and the CC50 (CCRF-CEM) was > 100 µM. For the same compound, the GI50 (M14) was 3220 nM and the LC50 (M14) was 9.23 µM.
`COc1ccc2c(c1)c(C=C1C(=O)NC(=S)NC1=O)cn2C(=O)c1cccc2ccccc12` was tested, and the GI50 (NCI/ADR-RES) was 3.14 µM, the CC50 (NCI/ADR-RES) was > 100 µM and the GI50 (SF-268) was 2.3 µM. For the same compound, the LC50 (SF-268) was > 100 µM, the GI50 (HOP-92) was 1090 nM and the CC50 (HOP-92) was > 100 µM. The GI50 (HCT-116) was 3.35 µM, the CC50 (HCT-116) was > 100 µM and the GI50 (OVCAR-3) was 2380 nM. It also gave a CC50 (OVCAR-3) of 20.9 µM, a GI50 (MDA-MB-435) of 2010 nM and a CC50 (MDA-MB-435) of 12 µM. The GI50 (HL-60(TB)) was 3.47 µM, the LC50 (HL-60(TB)) was > 100 µM and the GI50 (MOLT-4) was 3.95 µM. The CC50 (MOLT-4) was > 100 µM, the GI50 (K562) was 3.52 µM and the LC50 (K562) was > 100 µM. For the same compound, the GI50 (SF-539) was 3.23 µM, the CC50 (SF-539) was > 100 µM and the GI50 (LOX IMVI) was 3.8 µM. The CC50 (LOX IMVI) was > 100 µM, the GI50 (UO-31) was 3.72 µM and the CC50 (UO-31) was > 100 µM. For the same compound, the GI50 (HCT-15) was 3.1 µM, the CC50 (HCT-15) was > 100 µM and the GI50 (SR) was 3320 nM. For the same compound, the LC50 (SR) was > 100 µM, the GI50 (CCRF-CEM) was 3.31 µM and the CC50 (CCRF-CEM) was > 100 µM. For the same compound, the GI50 (M14) was 1910 nM and the LC50 (M14) was > 100 µM.
For `COc1ccc(C(=O)n2cc(C=C3C(=O)NC(=S)NC3=O)c3cc(OC)ccc32)cc1`, the GI50 (KM12) was 1990 nM, the CC50 (KM12) was > 50 µM and the GI50 (NCI/ADR-RES) was 2.91 µM. The GI50 (SF-268) was 2.65 µM, the GI50 (U-251) was 1930 nM and the CC50 (U-251) was > 50 µM. For the same compound, the GI50 (DU-145) was 2410 nM, the CC50 (DU-145) was > 50 µM and the GI50 (HCT-116) was 1.95 µM. For the same compound, the GI50 (OVCAR-3) was 1260 nM, the CC50 (OVCAR-3) was > 50 µM and the CC50 (MDA-MB-435) was 3.86 µM. It also gave a GI50 (HL-60(TB)) of 3.91 µM, a GI50 (K562) of 2.55 µM and a GI50 (SF-539) of 2.56 µM. For the same compound, the CC50 (SF-539) was > 50 µM, the GI50 (UACC-62) was 2330 nM and the CC50 (UACC-62) was > 50 µM. For the same compound, the GI50 (LOX IMVI) was 1.86 µM, the CC50 (LOX IMVI) was > 50 µM and the GI50 (HCT-15) was 1.8 µM. For the same compound, the CC50 (HCT-15) was > 50 µM, the GI50 (SR) was 1450 nM and the GI50 (HOP-62) was 3.12 µM. For the same compound, the CC50 (HOP-62) was > 50 µM, the GI50 (CCRF-CEM) was 2.23 µM and the CC50 (CCRF-CEM) was > 50 µM. The GI50 (M14) was 2030 nM and the GI50 (SK-MEL-5) was 2310 nM.
